In brackets after ≈: the same amount, converted by molar mass.
Tests used:
Type in all cases: functional
Staphylococcus aureus [1] = experiment: Antibacterial activity against methicillin-resistant glycopeptide-intermediate Staphylococcus aureus Mu50 after 16 to 20 hrs by microbroth dilution method
In short: (§1)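 CLSI broth microdilution in Mueller-Hinton broth. Compound stocks in 100% DMSO, serially diluted two-fold to 0.12->256 mg/L. An equal volume of inoculum at 1 x 10⁶ CFU/mL was added to each well. Plates were incubated 16-20 h at 35 °C. MIC (mg/L) was taken as the lowest concentration with no visible growth. DMSO and uninoculated-medium controls were run in parallel.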

Staphylococcus aureus [2] = experiment: Antibacterial activity against methicillin-resistant Staphylococcus aureus C530 after 16 to 20 hrs by microbroth dilution method; in short: as §1
Streptococcus pneumoniae = experiment: Antibacterial activity against Streptococcus pneumoniae PEN-1 after 16 to 20 hrs by microbroth dilution method; details: PEN I
In short: (§2)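 CLSI broth microdilution in Mueller-Hinton broth. Compounds were dissolved in 100% DMSO and serially two-fold diluted to cover 0.12 to >256 mg/L. An equal volume of inoculum at 1 × 10⁶ CFU/mL was added, then plates were incubated at 35 °C for 16–20 h. MIC was the lowest concentration with no visible growth. DMSO and uninoculated-medium controls were run in parallel.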

Escherichia coli [3] = experiment: Antibacterial activity against Escherichia coli ATCC 25922 after 16 to 20 hrs by microbroth dilution method; in short: as §2
Escherichia coli [4] = experiment: Antibacterial activity against Escherichia coli 3350 after 16 to 20 hrs by microbroth dilution method; in short: as §2
Serratia marcescens = experiment: Antibacterial activity against Serratia marcescens Mel 522 after 16 to 20 hrs by microbroth dilution method; in short: as §2
Streptococcus pyogenes [5] = experiment: Antibacterial activity against Streptococcus pyogenes ATCC 19615 after 16 to 20 hrs by microbroth dilution method; in short: as §1
Streptococcus pyogenes [6] = experiment: Antibacterial activity against erythromycin-resistant Streptococcus pyogenes 6 after 16 to 20 hrs by microbroth dilution method; in short: as §1
Streptococcus pyogenes [7] = experiment: Antibacterial activity against erythromycin-resistant Streptococcus pyogenes 24 after 16 to 20 hrs by microbroth dilution method; in short: as §1
Streptococcus pyogenes [8] = experiment: Antibacterial activity against erythromycin-resistant Streptococcus pyogenes 47 after 16 to 20 hrs by microbroth dilution method; in short: as §1
Streptococcus pyogenes [9] = experiment: Antibacterial activity against erythromycin-sensitive Streptococcus pyogenes 3 after 16 to 20 hrs by microbroth dilution method; in short: as §2
Streptococcus pyogenes [10] = experiment: Antibacterial activity against erythromycin-sensitive Streptococcus pyogenes 9 after 16 to 20 hrs by microbroth dilution method; in short: as §2
Streptococcus pyogenes [11] = experiment: Antibacterial activity against erythromycin-sensitive Streptococcus pyogenes 12 after 16 to 20 hrs by microbroth dilution method; in short: as §2
Staphylococcus aureus [12] = experiment: Antibacterial activity against methicillin-sensitive Staphylococcus aureus ATCC 29213 after 16 to 20 hrs by microbroth dilution method; in short: as §2
Staphylococcus aureus [13] = experiment: Antibacterial activity against methicillin-sensitive Staphylococcus aureus ATCC 25923 after 16 to 20 hrs by microbroth dilution method; in short: as §2
Staphylococcus aureus [14] = experiment: Antibacterial activity against Staphylococcus aureus ATCC 43300 after 16 to 20 hrs by microbroth dilution method; in short: as §2
Streptococcus pyogenes [15] = experiment: Antibacterial activity against compound-resistant Streptococcus pyogenes 24 after 16 to 20 hrs by microbroth dilution method; in short: as §1
Streptococcus pyogenes [16] = experiment: Antibacterial activity against compound-resistant Streptococcus pyogenes 47 after 16 to 20 hrs by microbroth dilution method; in short: as §1

Compound | MIC (Staphylococcus aureus [1]) [µg/mL] | MIC (Staphylococcus aureus [2]) [µg/mL] | MIC (Streptococcus pneumoniae) [µg/mL] | MIC (Escherichia coli [3]) [µg/mL] | MIC (Escherichia coli [4]) [µg/mL] | MIC (Serratia marcescens) [µg/mL] | MIC (Streptococcus pyogenes [5]) [µg/mL] | MIC (Streptococcus pyogenes [6]) [µg/mL] | MIC (Streptococcus pyogenes [7]) [µg/mL] | MIC (Streptococcus pyogenes [8]) [µg/mL] | MIC (Streptococcus pyogenes [9]) [µg/mL] | MIC (Streptococcus pyogenes [10]) [µg/mL] | MIC (Streptococcus pyogenes [11]) [µg/mL] | MIC (Staphylococcus aureus [12]) [µg/mL] | MIC (Staphylococcus aureus [13]) [µg/mL] | MIC (Staphylococcus aureus [14]) [µg/mL] | MIC (Streptococcus pyogenes [15]) [µg/mL] | MIC (Streptococcus pyogenes [16]) [µg/mL]
CC(=O)NCc1noc(-c2ccc(N3CCOCC3)cc2)n1 | > 256 | > 256 | 128 (≈ 423 µM) | > 256 | 128 (≈ 423 µM) | 128 (≈ 423 µM) | 128 (≈ 423 µM) | 128 (≈ 423 µM) | 64 (≈ 212 µM) | 64 (≈ 212 µM) | 128 (≈ 423 µM) | 128 (≈ 423 µM) | 128 (≈ 423 µM) | > 256 | > 256 | > 256 | – | –
CC(=O)NCc1noc(-c2ccc(N3CCOCC3)c(F)c2)n1 | > 256 | > 256 | > 256 | 128 (≈ 400 µM) | 128 (≈ 400 µM) | > 256 | 128 (≈ 400 µM) | 128 (≈ 400 µM) | 128 (≈ 400 µM) | > 256 | > 256 | > 256 | 128 (≈ 400 µM) | > 256 | > 256 | > 256 | – | –
CC(=O)NCc1noc(-c2cc(F)c(N3CCOCC3)c(F)c2)n1 | > 256 | > 256 | > 256 | 128 (≈ 378 µM) | 128 (≈ 378 µM) | > 256 | 128 (≈ 378 µM) | 128 (≈ 378 µM) | > 256 | 128 (≈ 378 µM) | > 256 | > 256 | > 256 | > 256 | > 256 | > 256 | – | –
CC(=O)NCc1noc(-c2cc(F)c(N3CCOCC3)c(F)c2F)n1 | > 256 | > 256 | > 256 | 128 (≈ 359 µM) | 128 (≈ 359 µM) | > 256 | 128 (≈ 359 µM) | 128 (≈ 359 µM) | > 256 | 128 (≈ 359 µM) | > 256 | > 256 | > 256 | > 256 | > 256 | > 256 | – | –
CC(=O)NCc1noc(-c2c(F)c(F)c(N3CCOCC3)c(F)c2F)n1 | > 256 | > 256 | > 256 | 128 (≈ 342 µM) | > 256 | > 256 | > 256 | > 256 | > 256 | > 256 | > 256 | > 256 | > 256 | > 256 | > 256 | > 256 | – | –
NC(=O)c1noc(-c2ccc(N3CCOCC3)cc2)n1 | > 256 | > 256 | 128 (≈ 467 µM) | > 256 | 128 (≈ 467 µM) | 128 (≈ 467 µM) | 128 (≈ 467 µM) | 128 (≈ 467 µM) | > 256 | > 256 | 128 (≈ 467 µM) | 128 (≈ 467 µM) | 128 (≈ 467 µM) | > 256 | > 256 | > 256 | – | –
NC(=O)c1noc(-c2ccc(N3CCOCC3)c(F)c2)n1 | > 256 | > 256 | > 256 | 128 (≈ 438 µM) | 128 (≈ 438 µM) | 128 (≈ 438 µM) | 128 (≈ 438 µM) | 128 (≈ 438 µM) | 128 (≈ 438 µM) | > 256 | 128 (≈ 438 µM) | > 256 | 128 (≈ 438 µM) | > 256 | > 256 | > 256 | – | –
NC(=O)c1noc(-c2cc(F)c(N3CCOCC3)c(F)c2)n1 | > 256 | > 256 | > 256 | 128 (≈ 413 µM) | 128 (≈ 413 µM) | > 256 | 128 (≈ 413 µM) | 128 (≈ 413 µM) | > 256 | 128 (≈ 413 µM) | > 256 | > 256 | > 256 | > 256 | > 256 | > 256 | – | –
NC(=O)c1noc(-c2cc(F)c(N3CCOCC3)c(F)c2F)n1 | > 256 | > 256 | > 256 | 128 (≈ 390 µM) | 128 (≈ 390 µM) | > 256 | 128 (≈ 390 µM) | 128 (≈ 390 µM) | > 256 | 128 (≈ 390 µM) | > 256 | > 256 | > 256 | > 256 | > 256 | > 256 | – | –
NC(=O)c1noc(-c2c(F)c(F)c(N3CCOCC3)c(F)c2F)n1 | > 256 | > 256 | > 256 | 128 (≈ 370 µM) | > 256 | > 256 | > 256 | > 256 | > 256 | > 256 | > 256 | > 256 | > 256 | > 256 | > 256 | > 256 | – | –
CO/N=C(\C(=O)N[C@@H]1C(=O)N2C(C(=O)O)=C(CSc3nc(=O)c(O)nn3C)CS[C@H]12)c1csc(N)n1 [CEFTRIAXONE] | 4 (≈ 7.21 µM) | > 256 | 0.12 (≈ 0.216 µM) | 0.12 (≈ 0.216 µM) | 4 (≈ 7.21 µM) | < 0.12 | < 0.12 | < 0.12 | < 0.12 | < 0.12 | < 0.12 | < 0.12 | < 0.12 | 4 (≈ 7.21 µM) | 1 (≈ 1.8 µM) | 8 (≈ 14.4 µM) | – | –
CC[C@H]1OC(=O)[C@H](C)[C@@H](O[C@H]2C[C@@](C)(OC)[C@@H](O)[C@H](C)O2)[C@H](C)[C@@H](O[C@@H]2O[C@H](C)C[C@H](N(C)C)[C@H]2O)[C@](C)(O)C[C@@H](C)C(=O)[C@H](C)[C@@H](O)[C@]1(C)O [ERYTHROMYCIN] | – | – | – | – | – | – | – | – | – | – | – | – | – | – | – | – | > 256 | > 256
CC(=O)NC[C@H]1CN(c2ccc(N3CCOCC3)c(F)c2)C(=O)O1 [LINEZOLID] | – | – | – | 4 (≈ 11.9 µM) | > 256 | 128 (≈ 379 µM) | 1 (≈ 2.96 µM) | 0.12 (≈ 0.356 µM) | 0.12 (≈ 0.356 µM) | 1 (≈ 2.96 µM) | 1 (≈ 2.96 µM) | 1 (≈ 2.96 µM) | 0.25 (≈ 0.741 µM) | – | 1 (≈ 2.96 µM) | – | – | –

Source: ChEMBL document CHEMBL1949535, “Synthesis and preliminary antibacterial evaluation of Linezolid-like 1,2,4-oxadiazole derivatives” (2012)
